Activity calls are given as the source filed them. The rule behind the calls is not given here.
Tests used:
Rattus norvegicus [1] = assay: (§1) Neuroprotective activity against middle cerebral artery occlusion-induced ischemia-reperfusion injury Sprague-Dawley rat model assessed as increase in AuroraB + cells in cerebral ischemic penumbra at 95 to 950 microg/kg, iv treated immediately reperfusion measured after 24 hrs by immunofluoresence assay; format: functional, organism-based; conditions: dose 95-950 µg/kg
Cortical neurone [2] = assay: Neuroprotective activity against in OGD/R-induced rat cortical neuron cytotoxicity assessed as decrease in cell viability pretreated at 1.8 uM for 24 hrs followed by subjected to OGD for 2 hrs measured after 24 hrs under normoxic condition i n presence of ML385 by MTT assay; format: functional, tissue-based
Method in brief: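 Cortical neurons were isolated from SD rat cortex by enzymatic digestion, plated on poly-lysine in 10% FBS DMEM, and pretreated 24 h at 1.8 μM in basal medium with 2% B27. OGD was run in glucose/FBS-free DMEM under 1% O₂, followed by 24 h reoxygenation in 10% FBS DMEM. Viability was read by MTT; apoptosis was also assessed. Three independent experiments.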

Rattus norvegicus [3] = assay: as §1, with “CD31 expression” for “AuroraB + cells”, “hrs in presence of PTIO” for “hrs”; format: functional, organism-based; conditions: dose 95-950 µg/kg
Rattus norvegicus [4] = assay: Neuroprotective activity against middle cerebral artery occlusion-induced ischemia-reperfusion injury Sprague-Dawley rat model assessed as decrease in cerebral edema degree at 95 to 9500 microg/kg, iv treated immediately reperfusion measured after 24 hrs; format: functional, organism-based; conditions: dose 95-9500 µg/kg
Method in brief: (§2)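 Male SD rats (12 weeks, 200–220 g; N = 8/group) underwent MCAO under […] (350 mg/kg) using a nylon intraluminal suture for 2 h, then reperfusion. Compound (95, 950 or 9500 μg/kg) was given iv immediately after reperfusion; where used, PTIO 1 mg/kg iv was given 30 min before. At 24 h, blinded scoring covered Longa neurological deficit, TTC infarct area/whole area, and edema from wet/dry brain weight (105 °C, 24 h).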

Rattus norvegicus [5] = assay: as §1, with “hrs in presence of PTIO” for “hrs”; format: functional, organism-based; conditions: dose 95-950 µg/kg
Cortical neurone [6] = assay: Induction of Nrf2 protein level in OGD/R-induced rat primary cortical neuron pretreated at 1.8 uM for 24 hrs followed by subjected to OGD for 2 hrs measured after 24 hrs under normoxic condition by Western blot analysis; format: functional, tissue-based
Method in brief: (§3)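 Primary rat cortical neurons were pretreated with 1.8 μM compound for 24 h, given 2 h OGD, then 24 h normoxic culture. Nrf2, HO-1 and NQO1 mRNA were measured by RT-qPCR. Cytoplasmic and nuclear protein (30 μg/lane) were blotted for Nrf2, with lamin A and β-actin as references, and quantified by densitometry as the nuclear:cytoplasmic ratio. Three independent experiments, mean ± SD.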

[7] = Stability of the compound under dark condition at 200 uM measured after 24 hrs by HPLC analysis; format: physicochemical
Rattus norvegicus [8] = assay: Angiogenic activity in middle cerebral artery occlusion-induced ischemia-reperfusion injury Sprague-Dawley rat model assessed as tube formation in cerebral ischemic penumbra at 95 to 9500 microg/kg, iv treated immediately reperfusion measured after 7 days by immunofluoresence assay; format: functional, organism-based; conditions: dose 95-9500 µg/kg, time 7.0 day
Method in brief: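 After MCAO/reperfusion, SD rats (N = 5/group) were dosed iv immediately after reperfusion and then daily for 7 days, with or without PTIO. Paraffin brain sections (3 μm) were immunostained for CD31, Ki67 and Aurora B with DAPI. Vascular density was CD31⁺/DAPI⁺; proliferating endothelium was CD31⁺Ki67⁺/CD31⁺.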

[9] = Neuroprotective activity against in OGD/R-induced rat cortical neuron apoptosis assessed as early apoptotic cells pretreated at 1.8 uM for 24 hrs followed by subjected to OGD for 2 hrs measured after 24 hrs under normoxic condition by PI/FITC-H staining based flow cytometry (reference value: 58.46%); format: functional, Cortical neurone
Rattus norvegicus [10] = assay: Neuroprotective activity against middle cerebral artery occlusion-induced ischemia-reperfusion injury Sprague-Dawley rat model assessed as decrease in brain infarct volume at 95 to 9500 microg/kg, iv treated immediately reperfusion in presence of PTIO measured after 24 hrs; format: functional, organism-based; conditions: dose 95-9500 µg/kg; method in brief: as §2
Cortical neurone [11] = assay: (§4) Neuroprotective activity against in OGD/R-induced rat cortical neuron cytotoxicity assessed as activation of NO/cGMP/PKG pathway by measuring increase in PKG expression pretreated at 1.8 uM for 24 hrs followed by subjected to OGD for 2 hrs measured after 24 hrs under normoxic condition by Western blot analysis; format: functional, tissue-based
Cortical neurone [12] = assay: as §4, with “cGMP level” for “PKG expression”, “condition in presence of NS2028” for “condition”, “ELISA” for “Western blot analysis”; format: functional, tissue-based
[13] = Stability of the compound in pH 6 phosphate buffer assessed as half life at 200 uM measured after 24 hrs by HPLC analysis; format: physicochemical; conditions: phosphate buffer pH 6, pH 6
Rattus norvegicus [14] = assay: as §1, with “CD31 expression” for “AuroraB + cells”; format: functional, organism-based; conditions: dose 95-950 µg/kg
Rattus norvegicus [15] = assay: Neuroprotective activity against middle cerebral artery occlusion-induced ischemia-reperfusion injury Sprague-Dawley rat model assessed as decrease in neurologic deficit scores at 95 to 9500 microg/kg, iv pretreated for 2 hrs followed by reperfusion measured after 24 hrs; format: functional, organism-based; conditions: dose 95-9500 µg/kg
Method in brief: (§5)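 Male SD rats (N = 8/group) were dosed iv at 95, 950 or 9500 μg/kg 2 h before 2 h MCAO (nylon suture, chloral hydrate anesthesia), then reperfused. Where used, PTIO 1 mg/kg iv was given 30 min before compound. At 24 h, blinded assessment covered Longa deficit score, TTC-stained 2 mm sections (infarct area/whole area), and edema by wet/dry weight.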

Cortical neurone [16] = assay: Induction of HO-1 mRNA transcript level in OGD/R-induced rat primary cortical neuron pretreated at 1.8 uM for 24 hrs followed by subjected to OGD for 2 hrs measured after 24 hrs under normoxic condition by RT-qPCR analysis; format: functional, tissue-based; method in brief: as §3
[17] = Drug metabolism in Sprague-Dawley rat assessed as peak nitrite release in plasma at 10 mg/kg, iv measured upto 120 mins by ion chromatography; format: ADME, organism-based; conditions: in vivo, 2 h
Method in brief: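 Male SD rats (N = 3/group) received a single iv dose. Plasma was sampled at 2, 5, 15, 30, 60, 90 and 120 min. Nitrite was quantified by ion chromatography. Values are mean ± SD.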

[18] = Neuroprotective activity against in OGD/R-induced rat cortical neuron apoptosis assessed as late apoptotic cells pretreated at 1.8 uM for 24 hrs followed by subjected to OGD for 2 hrs measured after 24 hrs under normoxic condition by PI/FITC-H staining based flow cytometry (reference value: 6.31%); format: functional, Cortical neurone
[19] = Lipo-hydro partition coefficient, logP of compound; format: physicochemical; conditions: octanol/water
Rattus norvegicus [20] = assay: Neuroprotective activity against middle cerebral artery occlusion-induced ischemia-reperfusion injury Sprague-Dawley rat model assessed as decrease in cerebral infarct volume at 950 microg/kg, iv pretreated for 2 hrs followed by reperfusion measured after 24 hrs in presence of PTIO; format: functional, organism-based; conditions: dose 950.0 µg/kg; method in brief: as §5
Rattus norvegicus [21] = assay: Neuroprotective activity against middle cerebral artery occlusion-induced ischemia-reperfusion injury Sprague-Dawley rat model assessed as increase in NQO1 expression in cerebral ischemic penumbra at 950 microg/kg, iv treated immediately reperfusion measured after 24 hrs; format: functional, organism-based; conditions: dose 950.0 µg/kg
Method in brief: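 MCAO rat brain paraffin sections (3 μm) were blocked with 10% goat serum and stained by IHC for NQO-1 and HO-1 (1:200) and phospho-Nrf2 (1:100), with DAB detection and rabbit IgG as negative control. Average optical density of positive cells was scored blinded over five fields per sample.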

O=C(/C(=C/c1ccccc1)C[N+](=O)[O-])c1ccccc1
Activity (Rattus norvegicus [1]): Active | Activity (Cortical neurone [2]): Active | Activity (Rattus norvegicus [3]): inactive | Activity (Rattus norvegicus [4]): Active | Activity (Rattus norvegicus [5]): inactive | Activity (Cortical neurone [6]): Active | Stability [7]: Stable | Activity (Rattus norvegicus [8]): Active | Activity [9]: 7.21% | Activity (Rattus norvegicus [10]): inactive | Activity (Cortical neurone [11]): Active | Activity (Cortical neurone [12]): inactive | half-life at 200 µM [13]: 1.1 h | Activity (Rattus norvegicus [14]): Active | Activity (Rattus norvegicus [15]): Active | Activity (Cortical neurone [16]): Active | Drug metabolism [17]: Metabolite_Detected | Activity [18]: 1.72% | logP [19]: 0.54 | Activity (Rattus norvegicus [20]): inactive | Activity (Rattus norvegicus [21]): Active

Reference: ChEMBL document CHEMBL5029154, “Design, Synthesis, and Biological Evaluation of Organic Nitrite (NO2-) Donors as Potential Anticerebral Ischemia Agents” (J Med Chem, 2021)
